Structures are written as SMILES. Active and inactive are the calls of the source. No cut-off for these calls is given here.

The record followed here is ChEMBL document CHEMBL3351507, “11H-Pyrido[3',2':4,5]pyrrolo[3,2-c]cinnoline and pyrido[3',2':4,5]pyrrolo[1,2-c][1,2,3]benzotriazine: two new ring systems with antitumor activity” (2014).

Assay [1] can be described thus: Cytotoxicity against human LoVo/DX cells assessed as growth inhibition after 72 hrs by MTT assay. Type of assay: functional. The essentials: (§1)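 Cells were grown in medium with 10% heat-inactivated FBS plus penicillin/streptomycin: RPMI-1640 for Jurkat and CEM, DMEM for A-431, HAM's F12 for LoVo. The doxorubicin-resistant LoVo subclone was kept with 0.1 µg/mL doxorubicin. Cells were seeded at 5x10^3 per well and pre-incubated 24 h at 37 °C.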

Assay [2] has as its system LoVo. Description: Resistance index, ratio of GI50 for human LoVo/DX cells to GI50 for human LoVo cells. Type of assay: functional. The essentials:
(§2)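 CEMVbl-100 (vinblastine-selected CEM) was grown in RPMI-1640 with 0.1 µg/mL vinblastine. LoVoDoxo was grown in HAM's F12 with 0.1 µg/mL doxorubicin; parental CEM and LoVo were grown without drug. Media had 10% FBS. 5x10^3 cells were seeded, preincubated 24 h at 37 °C, then exposed 72 h to compound (DMSO <1%). Read-out was MTT; GI50 came from dose-response curves of ≥3 experiments. RI = GI50 resistant / GI50 parental.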

For assay [3], the system named is LoVo. Description: Cytotoxicity against human LoVo cells assessed as growth inhibition after 72 hrs by MTT assay. Type of assay: functional. The essentials:
as §1

Assay [4] deals with CCRF-CEM. Put plainly: Resistance index, ratio of GI50 for human vinblastin-resistant CEM cells to GI50 for human CEM cells. Type of assay: functional. The essentials: as §2
Assay [5] relates to CCRF-CEM. Put plainly: Cytotoxicity against human CEM cells assessed as growth inhibition after 72 hrs by MTT assay. Type of assay: functional. The method, boiled down: as §1
Assay [6] deals with CCRF-CEM. Put plainly: Cytotoxicity against human vinblastin-resistant CEM cells assessed as growth inhibition after 72 hrs by MTT assay. Type of assay: functional. The method, boiled down: as §2
The target of assay [7] is T1, DNA topoisomerase 1 (Homo sapiens) (UniProt P11387).
T1 sequence (whole entry): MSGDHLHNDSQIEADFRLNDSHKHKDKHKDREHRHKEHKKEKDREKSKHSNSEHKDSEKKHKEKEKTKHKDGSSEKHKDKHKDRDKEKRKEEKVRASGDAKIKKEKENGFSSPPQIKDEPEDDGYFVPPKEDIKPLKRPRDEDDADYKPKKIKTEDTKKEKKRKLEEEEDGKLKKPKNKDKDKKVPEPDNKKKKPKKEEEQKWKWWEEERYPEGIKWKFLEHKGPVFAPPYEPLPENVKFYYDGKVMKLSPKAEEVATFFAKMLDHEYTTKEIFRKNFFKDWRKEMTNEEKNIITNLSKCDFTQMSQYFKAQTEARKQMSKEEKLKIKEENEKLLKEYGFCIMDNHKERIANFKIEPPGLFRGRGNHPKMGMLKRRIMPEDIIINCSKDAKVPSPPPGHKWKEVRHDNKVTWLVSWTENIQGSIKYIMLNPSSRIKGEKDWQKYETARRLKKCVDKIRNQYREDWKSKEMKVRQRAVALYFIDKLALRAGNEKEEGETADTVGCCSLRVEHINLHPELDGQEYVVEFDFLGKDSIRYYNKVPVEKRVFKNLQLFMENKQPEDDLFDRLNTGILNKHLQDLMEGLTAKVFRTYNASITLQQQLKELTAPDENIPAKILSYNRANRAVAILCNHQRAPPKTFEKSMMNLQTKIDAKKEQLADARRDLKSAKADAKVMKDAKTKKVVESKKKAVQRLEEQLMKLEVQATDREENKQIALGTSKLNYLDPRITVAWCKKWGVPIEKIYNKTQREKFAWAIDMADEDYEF
Description: Inhibition of human DNA topoisomerase 1-mediated DNA single strand cleavage at 5 to 100 uM after 30 mins by agarose gel electrophoresis relative to untreated control. The method, boiled down:
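Reactions were set up as for relaxation: human topoisomerase I, 0.250 µg pBR322, compound 5-100 µM, 37 °C for 30 min, stopped with SDS/proteinase K. Samples were run on 0.8% agarose containing 0.5 µg/mL ethidium bromide, then destained in water, so that cleaved/nicked DNA could be detected under UV.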

Consider `COc1cccc2c1C(=O)c1c(O)c3c(c(O)c1C2=O)C[C@@](O)(C(=O)CO)C[C@@H]3O[C@H]1C[C@H](N)[C@H](O)[C@H](C)O1` [DOXORUBICIN], for which the figures for the GI50 in assay [1] and in assay [3] were 13500 nM and 120 nM, respectively. In assay [2], the Ratio turned out to be 112.5.
On to `CC[C@]1(O)C[C@@H]2CN(CCc3c([nH]c4ccccc34)[C@@](C(=O)OC)(c3cc4c(cc3OC)N(C)[C@H]3[C@@](O)(C(=O)OC)[C@H](OC(C)=O)[C@]5(CC)C=CCN6CC[C@]43[C@@H]65)C2)C1` [VINBLASTINE], for which the Ratio in assay [4] stood at 525. Further, the GI50 in assay [5] was 4 nM; in assay [6] it was 210 nM.
Regarding `CC[C@@]1(O)C(=O)OCc2c1cc1n(c2=O)Cc2cc3ccccc3nc2-1`, in assay [7], the result was Active.
